{
  "source": "ChEMBL document CHEMBL5712088",
  "about": "“Pharmacological inhibition of G9a/GLP restores cognition and reduces oxidative stress, neuroinflammation and β-Amyloid plaques in an early-onset Alzheimer's disease mouse model” (2019)",
  "key": {"Mus musculus [1]": {"system": "Mus musculus", "assay": "Neuroprotective activity in 5XFAD mouse assessed as increase in NRF2 protein level at 5 mg/kg/day, po for 4 weeks by Western blot analysis", "type": "functional, organism-based", "how_it_was_run": "(§1)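 Hippocampal lysates, with protease and phosphatase inhibitors, from 8-month-old male 5XFAD mice after 4 weeks at 5 mg/kg/day in drinking water. 15 μg protein resolved on 8-12% SDS-PAGE and blotted to PVDF. Blocked 1 h, primary antibody overnight at 4°C, HRP secondary, ECL detection. Values expressed as % of Wt control. n = 4 per group.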"}, "Mus musculus [2]": {"system": "Mus musculus", "assay": "Neuroprotective activity in 5XFAD mouse assessed as Vgf gene expression at 5 mg/kg/day, po for 4 weeks by RT-PCR analysis", "type": "functional, organism-based", "how_it_was_run": "(§2)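 Male 5XFAD mice, 8 months old, given 5 mg/kg/day in drinking water with 1,8% 2-hydroxypropyl-β-cyclodextrin for 4 weeks. Hippocampus collected one day after behavioural testing. Trizol RNA, 2 μg reverse-transcribed, TaqMan qPCR with 18 ng cDNA per reaction. ΔΔCt normalized to housekeeping gene. n = 4-6 (Hmox1: 3-6) per group. One-way ANOVA with Dunnett.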"}, "Mus musculus [3]": {"system": "Mus musculus", "assay": "Neuroprotective activity in 5XFAD mouse assessed as no change in IBA1 protein level at 5 mg/kg/day, po for 4 weeks by immunostaining analysis", "type": "functional, organism-based"}, "Mus musculus [4]": {"system": "Mus musculus", "assay": "Neuroprotective activity in 5XFAD mouse assessed as restoration of locomotor activity at 5 mg/kg/day, po for 4 weeks by open field test (reference value: 1672.36+/-68.84 cm)", "type": "functional"}, "Mus musculus [5]": {"system": "Mus musculus", "assay": "Antialzheimer activity in 5XFAD mouse model assessed as reduction of 5-mC global level in DNA at 5 mg/kg/day, po for 4 weeks", "type": "functional, organism-based", "how_it_was_run": "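8-month-old male 5XFAD mice dosed 5 mg/kg/day via drinking water (1,8% hydroxypropyl-β-cyclodextrin vehicle), 4 weeks. Hippocampal DNA assayed for global 5-mC or 5-hmC by antibody-based ELISA-like colorimetric kit, absorbance 450 nm. Quantified against a standard curve of five control DNA dilutions (0.5–10 ng). n = 4 per group.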"}, "Mus musculus [6]": {"system": "Mus musculus", "assay": "Antialzheimer activity in 5XFAD mouse model assessed as increase in 5-hmC global level in DNA at 5 mg/kg/day, po for 4 weeks"}, "Mus musculus [7]": {"system": "Mus musculus", "assay": "Anti-neuro inflammatory activity in 5XFAD mouse assessed as Cxcl10 mRNA expression at 5 mg/kg/day, po for 4 weeks by RT-PCR analysis", "type": "functional, organism-based", "how_it_was_run": "as §2"}, "Mus musculus [8]": {"system": "Mus musculus", "assay": "Neuroprotective activity in 5XFAD mouse assessed as increase in grooming at 5 mg/kg/day, po for 4 weeks by open field test (reference value: 1.2+/-0.25)", "type": "functional"}, "Mus musculus [9]": {"system": "Mus musculus", "assay": "Neuroprotective activity in 5XFAD mouse assessed as Ngf gene expression at 5 mg/kg/day, po for 4 weeks by RT-PCR analysis", "type": "functional, organism-based", "how_it_was_run": "as §2"}, "Mus musculus [10]": {"system": "Mus musculus", "assay": "Neuroprotective activity in 5XFAD mouse assessed as increase in GPX1 protein level at 5 mg/kg/day, po for 4 weeks by Western blot analysis", "type": "functional, organism-based", "how_it_was_run": "as §1"}, "Mus musculus [11]": {"system": "Mus musculus", "assay": "Neuroprotective activity in cognitive impairment of 5XFAD mouse model assessed as increase in discrimination index at 5 mg/kg/day, po for 4 weeks by novel object location test", "type": "functional, organism-based", "how_it_was_run": "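Object location task in 8-month-old male 5XFAD mice after 4 weeks of 5 mg/kg/day in drinking water. Sessions video-recorded from above. Time sniffing the relocated object (TN) versus the object in the familiar location (TO) was scored. DI = (TN-TO)/(TN+TO).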"}, "Mus musculus [12]": {"system": "Mus musculus", "assay": "Neuroprotective activity in 5XFAD mouse assessed as reduction in GFAP protein level by measuring fluorescence intensity at 5 mg/kg/day, po for 4 weeks by immunostaining analysis", "type": "functional, organism-based"}, "Mus musculus [13]": {"system": "Mus musculus", "assay": "Neuroprotective activity in 5XFAD mouse assessed as distance in zone-periphery at 5 mg/kg/day, po for 4 weeks by open field test (reference value: 1450.05+/-133.56 cm)", "type": "functional"}, "Mus musculus [14]": {"system": "Mus musculus", "assay": "Antioxidant activity in 5XFAD mouse hippocampus assessed as decrease in ROS level at 5 mg/kg/day, po for 4 weeks", "type": "functional, organism-based", "how_it_was_run": "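Hippocampal homogenates from 8-month-old male 5XFAD mice after 4 weeks of 5 mg/kg/day in drinking water (cyclodextrin vehicle). H2O2 concentration measured with a hydrogen peroxide assay kit as an oxidative stress index. n = 3 per group, mean ± SEM.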"}, "Mus musculus [15]": {"system": "Mus musculus", "assay": "Neuroprotective activity in 5XFAD mouse assessed as number of beta-amyloid plaques at 5 mg/kg/day, po for 4 weeks relative to control", "type": "functional", "how_it_was_run": "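Male 5XFAD mice, 8 months old, received 5 mg/kg/day in drinking water for 4 weeks. 30 μm brain sections rehydrated in PBS, then stained with 0.3% Thioflavin-S for 20 min at room temperature in the dark.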"}, "Mus musculus [16]": {"system": "Mus musculus", "assay": "Anti-neuro inflammatory activity in 5XFAD mouse assessed as reduction in Il-6 mRNA expression at 5 mg/kg/day, po for 4 weeks by RT-PCR analysis", "type": "functional, organism-based", "how_it_was_run": "as §2"}, "Mus musculus [17]": {"system": "Mus musculus", "assay": "Neuroprotective activity in 5XFAD mouse assessed as distance in zone-center at 5 mg/kg/day, po for 4 weeks by open field test (reference value: 87.64+/-8.21 cm)", "type": "functional"}, "Mus musculus [18]": {"system": "Mus musculus", "assay": "Neuroprotective activity in 5XFAD mouse assessed as increase in postsynaptic density protein 95 level at 5 mg/kg/day, po for 4 weeks by Western blot analysis", "type": "functional, organism-based", "how_it_was_run": "as §1"}, "Mus musculus [19]": {"system": "Mus musculus", "assay": "Neuroprotective activity in 5XFAD mouse model assessed as reduced cognitive deficit in short term memory at 5 mg/kg/day, po for 4 weeks by novel object recognition test", "type": "functional, organism-based", "how_it_was_run": "(§3)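 8-month-old male 5XFAD mice after 4 weeks of 5 mg/kg/day in drinking water. Two-arm 90° maze, habituated 10 min/day for 3 days. 10 min acquisition with two identical objects, then one object replaced after 2 h (short-term) or 24 h (long-term). DI = (TN−TO)/(TN+TO), exploration ≤2 cm. Objects counterbalanced.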"}, "Mus musculus [20]": {"system": "Mus musculus", "assay": "Neuroprotective activity in 5XFAD mouse assessed as urinations at 5 mg/kg/day, po for 4 weeks by open field test (reference value: 0)", "type": "functional"}, "Mus musculus [21]": {"system": "Mus musculus", "assay": "Anti-neuro inflammatory activity in 5XFAD mouse assessed as reduction in TNF-alpha mRNA expression at 5 mg/kg/day, po for 4 weeks by RT-PCR analysis", "type": "functional, organism-based", "how_it_was_run": "as §2"}, "Mus musculus [22]": {"system": "Mus musculus", "assay": "Neuroprotective activity in 5XFAD mouse assessed as defecations at 5 mg/kg/day, po for 4 weeks by open field test (reference value: 0.80+/-0.20 No_Unit)", "type": "functional"}, "Mus musculus [23]": {"system": "Mus musculus", "assay": "Neuroprotective activity in 5XFAD mouse assessed as increase in BDNF protein level at 5 mg/kg/day, po for 4 weeks by Western blot analysis", "type": "functional, organism-based", "how_it_was_run": "as §1"}, "Mus musculus [24]": {"system": "Mus musculus", "assay": "Neuroprotective activity in 5XFAD mouse assessed as increase in Hmox1 gene expression level at 5 mg/kg/day, po for 4 weeks by RT-PCR analysis", "type": "functional, organism-based", "how_it_was_run": "as §2"}, "Mus musculus [25]": {"system": "Mus musculus", "assay": "Neuroprotective activity in 5XFAD mouse assessed as increase in SOD1 protein level at 5 mg/kg/day, po for 4 weeks by Western blot analysis", "type": "functional, organism-based", "how_it_was_run": "as §1"}, "Mus musculus [26]": {"system": "Mus musculus", "assay": "Neuroprotective activity in 5XFAD mouse assessed as increase in synaptophysin protein level at 5 mg/kg/day, po for 4 weeks by Western blot analysis", "type": "functional, organism-based", "how_it_was_run": "as §1"}, "Mus musculus [27]": {"system": "Mus musculus", "assay": "Neuroprotective activity in 5XFAD mouse assessed as reduction in H3K9me2 level at 5 mg/kg/day, po for 4 weeks by Western blot analysis", "type": "functional, organism-based", "how_it_was_run": "as §1"}, "Mus musculus [28]": {"system": "Mus musculus", "assay": "Neuroprotective activity in 5XFAD mouse model assessed as reduced cognitive deficit in long term memory at 5 mg/kg/day, po for 4 weeks by novel object recognition test", "type": "functional, organism-based", "how_it_was_run": "as §3"}, "Mus musculus [29]": {"system": "Mus musculus", "assay": "Neuroprotective activity in 5XFAD mouse assessed as no change in Mcp1 mRNA expression at 5 mg/kg/day, po for 4 weeks by RT-PCR analysis", "type": "functional, organism-based", "how_it_was_run": "as §2"}, "Mus musculus [30]": {"system": "Mus musculus", "assay": "Neuroprotective activity in 5XFAD mouse assessed as increase in vertical activity by measuring number of rearings at 5 mg/kg/day, po for 4 weeks by open field test (reference value: 9.9+/-0.66)", "type": "functional"}},
  "note": "Active and inactive are the calls of the source. No cut-off for these calls is given here.",
  "data": [
    {"molecule": "COc1cc2c(NC3CCN(C(C)C)CC3)nc(N3CCC(F)(F)CC3)nc2cc1OCCCN1CCCC1", "values": [
      {"measurement": "Activity", "setting": "Mus musculus [1]", "result": "Active"},
      {"measurement": "Activity", "setting": "Mus musculus [2]", "result": "Active"},
      {"measurement": "Activity", "setting": "Mus musculus [3]", "result": "inactive"},
      {"measurement": "Activity", "setting": "Mus musculus [4]", "result": 2030.46, "unit": "cm"},
      {"measurement": "Activity", "setting": "Mus musculus [5]", "result": "Active"},
      {"measurement": "Activity", "setting": "Mus musculus [6]", "result": "Active"},
      {"measurement": "Activity", "setting": "Mus musculus [7]", "result": "inactive"},
      {"measurement": "Activity", "setting": "Mus musculus [8]", "result": 3.71},
      {"measurement": "Activity", "setting": "Mus musculus [9]", "result": "Active"},
      {"measurement": "Activity", "setting": "Mus musculus [10]", "result": "Active"},
      {"measurement": "Activity", "setting": "Mus musculus [11]", "result": "Active"},
      {"measurement": "Activity", "setting": "Mus musculus [12]", "result": "Active"},
      {"measurement": "Activity", "setting": "Mus musculus [13]", "result": 1623.83, "unit": "cm"},
      {"measurement": "Activity", "setting": "Mus musculus [14]", "result": "Active"},
      {"measurement": "Activity", "setting": "Mus musculus [15]", "result": 45, "unit": "%"},
      {"measurement": "Activity", "setting": "Mus musculus [16]", "result": "Active"},
      {"measurement": "Activity", "setting": "Mus musculus [17]", "result": 92.74, "unit": "cm"},
      {"measurement": "Activity", "setting": "Mus musculus [18]", "result": "Active"},
      {"measurement": "Activity", "setting": "Mus musculus [19]", "result": "Active"},
      {"measurement": "Activity", "setting": "Mus musculus [20]", "result": 0},
      {"measurement": "Activity", "setting": "Mus musculus [21]", "result": "Active"},
      {"measurement": "Activity", "setting": "Mus musculus [22]", "result": 0.86},
      {"measurement": "Activity", "setting": "Mus musculus [23]", "result": "Active"},
      {"measurement": "Activity", "setting": "Mus musculus [24]", "result": "Active"},
      {"measurement": "Activity", "setting": "Mus musculus [25]", "result": "Active"},
      {"measurement": "Activity", "setting": "Mus musculus [26]", "result": "Active"},
      {"measurement": "Activity", "setting": "Mus musculus [27]", "result": "Active"},
      {"measurement": "Activity", "setting": "Mus musculus [28]", "result": "Active"},
      {"measurement": "Activity", "setting": "Mus musculus [29]", "result": "inactive"},
      {"measurement": "Activity", "setting": "Mus musculus [30]", "result": 14.29}
    ]}
  ]
}
